Calls of active or inactive are those of the source. The calls are words filed in the database; no cut-off is given here.
How the values were obtained:
[1] = test system: SK-MEL-2; assay: Growth inhibition of human SK-MEL-2 cells assessed as cell growth at 100 nM relative to untreated control; format: functional; conditions: read-out: Activity
[2] = test system: NCI-H226; assay: Growth inhibition of human NCI-H226 cells assessed as cell growth at 10 uM relative to untreated control; format: functional; conditions: read-out: Activity
[3] = test system: NCI-H322M; assay: Growth inhibition of human NCI-H322M cells assessed as cell growth at 1 uM relative to untreated control; format: functional; conditions: read-out: Activity
[4] = test system: ACHN; assay: Growth inhibition of human ACHN cells; format: functional
[5] = test system: MCF7; assay: Growth inhibition of human MCF7 cells assessed as cell growth at 1 uM relative to untreated control; format: functional; conditions: read-out: Activity
[6] = test system: HOP-62; assay: Growth inhibition of human HOP62 cells assessed as cell growth at 10 uM relative to untreated control; format: functional; conditions: read-out: Activity
Outline: (§1)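 Run externally at the National Cancer Institute as a 59-cell-line panel screen, with concentrations up to 100 μM. Growth was scored relative to control, where negative growth or total cell kill was possible. Data are in the Supporting Information.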

[7] = test system: SF-295; assay: Growth inhibition of human SF295 cells assessed as cell growth at 1 uM relative to untreated control; format: functional; conditions: read-out: Activity
[8] = test system: OVCAR-8; assay: Growth inhibition of human OVCAR8 cells assessed as cell growth at 1 nM relative to untreated control; format: functional; conditions: read-out: Activity
[9] = test system: U-251; assay: Growth inhibition of human U251 cells assessed as cell growth at 1 nM relative to untreated control; format: functional; conditions: read-out: Activity
[10] = test system: Malme-3M; assay: Growth inhibition of human MALME-3M cells assessed as cell growth at 100 nM relative to untreated control; format: functional; conditions: read-out: Activity
[11] = test system: CCRF-CEM; assay: Growth inhibition of human CCRF-CEM cells assessed as cell growth at 100 nM relative to untreated control; format: functional; conditions: read-out: Activity
[12] = test system: EKVX; assay: Growth inhibition of human EKVX cells assessed as cell growth at 1 nM relative to untreated control; format: functional; conditions: read-out: Activity; outline: as §1
[13] = test system: HOP-62; assay: Growth inhibition of human HOP62 cells assessed as cell growth at 100 nM relative to untreated control; format: functional; conditions: read-out: Activity; outline: as §1
[14] = test system: TK-10; assay: Growth inhibition of human TK10 cells assessed as cell growth at 1 uM relative to untreated control; format: functional; conditions: read-out: Activity
[15] = test system: MDA-MB-435; assay: Growth inhibition of human MDA-MB-435 cells assessed as cell growth at 1 uM relative to untreated control; format: functional; conditions: read-out: Activity
[16] = test system: SN12C; assay: Growth inhibition of human SN12C cells assessed as cell growth at 1 uM relative to untreated control; format: functional; conditions: read-out: Activity
[17] = test system: SK-OV-3; assay: Growth inhibition of human SKOV3 cells assessed as cell growth at 1 uM relative to untreated control; format: functional; conditions: read-out: Activity
[18] = test system: SW-620; assay: Growth inhibition of human SW620 cells assessed as cell growth at 10 uM relative to untreated control; format: functional; conditions: read-out: Activity
[19] = test system: UACC-257; assay: Growth inhibition of human UACC257 cells assessed as cell growth at 1 nM relative to untreated control; format: functional; conditions: read-out: Activity
[20] = test system: DU-145; assay: Growth inhibition of human DU145 cells assessed as cell growth at 10 uM relative to untreated control; format: functional; conditions: read-out: Activity; outline: as §1
[21] = test system: OVCAR-4; assay: Growth inhibition of human OVCAR4 cells assessed as cell growth at 1 uM relative to untreated control; format: functional; conditions: read-out: Activity
[22] = test system: HOP-92; assay: Growth inhibition of human HOP92 cells assessed as cell growth at 10 uM relative to untreated control; format: functional; conditions: read-out: Activity; outline: as §1
[23] = test system: NCI/ADR-RES; assay: Growth inhibition of human NCI/ADR-RES cells; format: functional
[24] = test system: NCI/ADR-RES; assay: Growth inhibition of human NCI/ADR-RES cells assessed as cell growth at 1 uM relative to untreated control; format: functional; conditions: read-out: Activity
[25] = target: DNA (cytosine-5)-methyltransferase 3B (Homo sapiens) (UniProt Q9UBC3); assay: Binding affinity to DNMT3b in human PC3 cells cytoplasm at 5 uM after 1 hr by antibody staining; format: cell-based; conditions: PC-3
Outline: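 PC-3 cells were plated overnight on fibronectin/[…]-coated slides and treated with 5 μM compound or DMSO for 1-6 h. Cells were PBS-washed, fixed in 4% formaldehyde, and stained with propidium iodide (nuclei) and anti-DNMT3a or anti-DNMT3b antibody. The compound was excited at 725 nm by multiphoton laser and imaged through a 500-550 nm filter by confocal microscopy.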

[26] = test system: PC-3; assay: Growth inhibition of human PC3 cells; format: functional
[27] = test system: KM12; assay: Growth inhibition of human KM12 cells; format: functional
[28] = test system: SN12C; assay: Growth inhibition of human SN12C cells; format: functional
[29] = test system: MDA-MB-231; assay: Growth inhibition of human MDA-MB-231 cells assessed as cell growth at 100 nM relative to untreated control; format: functional; conditions: read-out: Activity
[30] = test system: HCT-15; assay: Growth inhibition of human HCT15 cells assessed as cell growth at 10 nM relative to untreated control; format: functional; conditions: read-out: Activity; outline: as §1
[31] = test system: MCF7; assay: Growth inhibition of human MCF7 cells assessed as cell growth at 10 uM relative to untreated control; format: functional; conditions: read-out: Activity
[32] = test system: UACC-62; assay: Growth inhibition of human UACC62 cells; format: functional
[33] = test system: IGROV-1; assay: Growth inhibition of human IGROV1 cells; format: functional
[34] = test system: RXF 393; assay: Growth inhibition of human RXF393 cells assessed as cell growth at 10 uM relative to untreated control; format: functional; conditions: read-out: Activity
[35] = test system: HOP-62; assay: Growth inhibition of human HOP62 cells; format: functional; outline: as §1
[36] = test system: NCI-H522; assay: Growth inhibition of human NCI-H522 cells assessed as cell growth at 10 nM relative to untreated control; format: functional; conditions: read-out: Activity
[37] = test system: K562; assay: Growth inhibition of human K562 cells assessed as cell growth at 100 nM relative to untreated control; format: functional; conditions: read-out: Activity
[38] = test system: IGROV-1; assay: Growth inhibition of human IGROV1 cells assessed as cell growth at 1 nM relative to untreated control; format: functional; conditions: read-out: Activity
[39] = test system: SW-620; assay: Growth inhibition of human SW620 cells assessed as cell growth at 1 uM relative to untreated control; format: functional; conditions: read-out: Activity
[40] = test system: A549; assay: Growth inhibition of human A549 cells; format: functional
[41] = test system: SNB-75; assay: Growth inhibition of human SNB75 cells assessed as cell growth at 100 nM relative to untreated control; format: functional; conditions: read-out: Activity
[42] = test system: OVCAR-8; assay: Growth inhibition of human OVCAR8 cells; format: functional
[43] = test system: UACC-257; assay: Growth inhibition of human UACC257 cells assessed as cell growth at 10 nM relative to untreated control; format: functional; conditions: read-out: Activity
[44] = test system: ACHN; assay: Growth inhibition of human ACHN cells assessed as cell growth at 1 uM relative to untreated control; format: functional; conditions: read-out: Activity
[45] = Growth inhibition of human Hs 578T cells assessed as cell growth at 100 nM relative to untreated control; format: functional; conditions: read-out: Activity
[46] = read-out: LC50 (the source's name)

Question: For COc1ccc2c(c1)[nH]c1c(C)c(OS(=O)(=O)c3cccc4c(N(C)C)cccc34)ccc12, which growth at 0.1 µM [1] is on record?
Answer: 115%

Question: What about the growth at 10 µM [2] of the same molecule?
Answer: 39%

Question: What about the growth at 1 µM [3] of the same molecule?
Answer: 52%

Question: And the GI50 [4]?
Answer: 7.38 µM

Question: And the TGI [4]?
Answer: > 100 µM

Question: And the CC50 [4, 46]?
Answer: > 100 µM

Question: And the growth at 1 µM [5]?
Answer: 10%

Question: And the growth at 10 µM [6]?
Answer: 35%

Question: What about the growth at 1 µM [7] of the same molecule?
Answer: 15%

Question: And the growth at 0.001 µM [8]?
Answer: 107%

Question: What about the growth at 0.001 µM [9] of the same molecule?
Answer: 100%

Question: What about the growth at 0.1 µM [10] of the same molecule?
Answer: 85%

Question: What about the growth at 0.1 µM [11] of the same molecule?
Answer: 91%

Question: And the growth at 0.001 µM [12]?
Answer: 99%

Question: What about the growth at 0.1 µM [13] of the same molecule?
Answer: 106%

Question: What about the growth at 1 µM [14] of the same molecule?
Answer: 48%

Question: And the growth at 1 µM [15]?
Answer: -5%

Question: What about the growth at 1 µM [16] of the same molecule?
Answer: 51%

Question: And the growth at 1 µM [17]?
Answer: 32%

Question: What about the growth at 10 µM [18] of the same molecule?
Answer: 9%

Question: What about the growth at 0.001 µM [19] of the same molecule?
Answer: 100%

Question: What about the growth at 10 µM [20] of the same molecule?
Answer: 2%

Question: And the growth at 1 µM [21]?
Answer: 44%

Question: And the growth at 10 µM [22]?
Answer: -1%

Question: What about the GI50 [23] of the same molecule?
Answer: 4.63 µM

Question: What about the TGI [23] of the same molecule?
Answer: > 100 µM

Question: What about the CC50 [23, 46] of the same molecule?
Answer: > 100 µM

Question: What about the growth at 1 µM [24] of the same molecule?
Answer: 28%

Question: What about the Activity [25] of the same molecule?
Answer: Active

Question: And the GI50 [26]?
Answer: 39.3 µM

Question: And the TGI [26]?
Answer: > 100 µM

Question: And the CC50 [26, 46]?
Answer: > 100 µM

Question: And the GI50 [27]?
Answer: 41.5 µM

Question: What about the TGI [27] of the same molecule?
Answer: > 100 µM

Question: What about the CC50 [27, 46] of the same molecule?
Answer: > 100 µM

Question: What about the GI50 [28] of the same molecule?
Answer: 11.3 µM

Question: And the TGI [28]?
Answer: > 100 µM

Question: What about the CC50 [28, 46] of the same molecule?
Answer: > 100 µM

Question: And the growth at 0.1 µM [29]?
Answer: 85%

Question: What about the growth at 0.01 µM [30] of the same molecule?
Answer: 92%

Question: What about the growth at 10 µM [31] of the same molecule?
Answer: 8%

Question: And the GI50 [32]?
Answer: 3.39 µM

Question: What about the TGI [32] of the same molecule?
Answer: > 100 µM

Question: And the CC50 [32, 46]?
Answer: > 100 µM

Question: What about the GI50 [33] of the same molecule?
Answer: 27.6 µM

Question: And the TGI [33]?
Answer: > 100 µM

Question: And the CC50 [33, 46]?
Answer: > 100 µM

Question: What about the growth at 10 µM [34] of the same molecule?
Answer: -32%

Question: And the GI50 [35]?
Answer: 17.3 µM

Question: And the TGI [35]?
Answer: > 100 µM

Question: And the CC50 [35, 46]?
Answer: > 100 µM

Question: What about the growth at 0.01 µM [36] of the same molecule?
Answer: 101%

Question: What about the growth at 0.1 µM [37] of the same molecule?
Answer: 91%

Question: And the growth at 0.001 µM [38]?
Answer: 111%

Question: And the growth at 1 µM [39]?
Answer: 24%

Question: What about the GI50 [40] of the same molecule?
Answer: 4.98 µM

Question: What about the TGI [40] of the same molecule?
Answer: > 100 µM

Question: And the CC50 [40, 46]?
Answer: > 100 µM

Question: What about the growth at 0.1 µM [41] of the same molecule?
Answer: 99%

Question: And the GI50 [42]?
Answer: 79.6 µM

Question: What about the TGI [42] of the same molecule?
Answer: > 100 µM

Question: What about the CC50 [42, 46] of the same molecule?
Answer: > 100 µM

Question: What about the growth at 0.01 µM [43] of the same molecule?
Answer: 109%

Question: What about the growth at 1 µM [44] of the same molecule?
Answer: 43%

Question: What about the growth at 0.1 µM [45] of the same molecule?
Answer: 88%

— ChEMBL document CHEMBL1157638, “Fluorescent epigenetic small molecule induces expression of the tumor suppressor ras-association domain family 1A and inhibits human prostate xenograft” (J Med Chem, 2010)
